According to the RNAGym collection of RNA variant scans (doi:10.1126/science.aae0568):
Fewer inactive variants are shown than the library holds.

B1: tRNA (parent)
chain: GUUCCGUUGGCGUAAUGGUAACGCGUCUCCCUCCUAAGGAGAAGACUGCGGGUUCGAGUCCCGUACGGAACG

Variants of: B1
Assay: yeast fitness relative to wild type (ratio to wild type); higher = fitter; tRNA-Arg(CCU), competitive growth, 37 C, YPD
How it was run: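 For this measurement, the tRNA-Arg(CCU) gene was varied by chemical synthesis at a 3% per-site mutation rate across 69 sites, and each variant was placed at the native genomic locus in Saccharomyces cerevisiae. The pooled strains went through a 24-hour competition in YPD at 37°C in six parallel replicates, with amplicons from start and end populations read by 100-nucleotide paired-end sequencing. Darwinian fitness relative to wild type followed from the change in each genotype's frequency. Genotypes needed ≥ 100 starting reads, and estimates < 0.5 were set to 0.5.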

Row | Variant | yeast fitness
1 | GUUCCGUUGGUGUAAUGGUUAAGCGUCUCCCUCCUAAGGAGAAGACUGCGGGUUCGAGUCCCGUAGGGAACG [C11U A20U C22A C66G] | ≤ 0.5
2 | GUUCCGUUGGUGUAGUGGUAACGCGUCUCCCUCCUAAGGAGAAGACUGCGGGUUCGAGUCCCGUCCGGAACG [C11U A15G A65C] | 0.713
3 | GUUCCGUUGGUGUAAUGGUAGCGCGUCUCCCUCCUAAGGAGAAGACUGCGGGUUCGAGACCGGUACGGAACG [C11U A21G U59A C62G] | 0.502
4 | GUUCCGUUGGUGUAAUGGUAACGCGUCUCCCUCCUCAGGAGAAGACUGCGGGUUCGAGUCCCGUACGCAACG [C11U A36C G68C] | ≤ 0.5
5 | GUUCCGUUGGUGUAAUGGUACCGCGUCUCCCUCCUAAGGAGGAGACUGUGGGUUCGAGUCCCGUACGGCGCG [C11U A21C A42G C49U A69C A70G] | ≤ 0.5
6 | GUUCCGUUGGUGUAAUGGUGAACCGUCGCCCUCCUAAGGAGAGGACUGCGGGUUCGGGUCCCGUACGGAUCG [C11U A20G C22A G23C U28G A43G A57G A70U] | 0.587
7 | GUUCCGUUGGUGUAAUGGUUACGUGUCUCUCUACUAAGGAGAAGACUGCGGGUACGAGUCGCGUACGGAACG [C11U A20U C24U C30U C33A U54A C61G] | ≤ 0.5
8 | GUUCCGUUGGUGUAAUGGUAACGCGUCUCCCUCCUAAGGGGAAGACGGCGGGUUCGAGUCCCGUACGGAACG [C11U A40G U47G] | ≤ 0.5
9 | GUUCCGUUGGUGUAAUGGUAACGCGUCUCCCUCCUAAGGAGCAGACUGUGGGUUCGAGUCCCGUACGGAACG [C11U A42C C49U] | 0.734
10 | GUUCCGUUGGUGUAAUGGUAAGGCGUCUCCCUCCUAAGGAGAAGACUGCGGGUUCGAGUCCCGUACGGACCG [C11U C22G A70C] | 0.669
11 | GUUCCGUUGGUGUAAUGGUACCGCGUCUCCCUCCUAAGGAGGAGACUGCGGGUUCGAGUCCCGUACGGAACG [C11U A21C A42G] | 0.523
12 | GUUCCGUUGGUGUACUGGUAACGCGUCUCCCUCCUCUGGAGAAGACUGCGGGUUCGAGUCCCGUACGGAACG [C11U A15C A36C A37U] | ≤ 0.5
13 | GUUCCGUUGGUGUAAUGGUAACGCGUCUCCCUCCUAAGGAGAAGUCUGCGGGUUCGAGUCCCGUUCGGAACG [C11U A45U A65U] | 0.82
14 | GUUCCGUUGGUGUAUUGGUAACGCGUCUCCCUCCUAAAGAGAAGACUGCGGGUUCAAGUCCCGUACGGAACG [C11U A15U G38A G56A] | ≤ 0.5
15 | GUUCCGUUGGUGUAUUGGUACCGGGUCUUCCUCCUAAGGAGCAGACUGCGGGUUCGAGGCCCGUACUGAACG [C11U A15U A21C C24G C29U A42C U59G G67U] | ≤ 0.5
16 | GUUCCGUUGGUGUAAUGGUAACGCGUCUCCCUCCUUAGGAGAAGACUGCGGGUUCGAGUCCCGUACGGAUCG [C11U A36U A70U] | 0.694
17 | GUUCCGUUGGUGUAUUGGUAACGCGUCUCCCUCCUAAGGAGAAGACUGCGGGUUCCAGUCCCGUACGGAACG [C11U A15U G56C] | ≤ 0.5
18 | GUUCCGUUGGUGUAAUGGUAAUGCGUCUCCCUCCUAAGGAGACGACUGUGGGUUGGAGUCUCGUACGGAACG [C11U C22U A43C C49U C55G C61U] | ≤ 0.5
19 | GUUCCGUUGGUGUAAUGGUAAAGCGUCUGCCUUCCAAGGAGAAGACUGCGGGUUCGAGUCCCGUACGGACCG [C11U C22A C29G C33U U35C A70C] | ≤ 0.5

Row | Variant | yeast fitness
20 | GUUCCGUUGGUGUAAUGGUACGGCGUCUCCCUCCUAAGGAGAAGACUGCGGGUCCGAGUCCAGUACGGAACG [C11U A21C C22G U54C C62A] | ≤ 0.5
21 | GUUCCGUUGGUGUAAUGGUCAGGCGUCUCCCUCCUAAGGAGAAGACUGCGGGUUCGAGUCCCGUACGGAACG [C11U A20C C22G] | 0.576
22 | GUUCCGUUGGUGUAAUGGUAAGGCGUUUCCGUCCUAAGGAGAAGACUGCGGGUUCGAGUCCCGUACGGAACG [C11U C22G C27U C31G] | ≤ 0.5
23 | GUUCCGUUGGUGUAAUGGUAGCGAGUCUCCCUCCUAAGGAGAAGACUGUGGGUUCGAGUCCCGUCCGGAACG [C11U A21G C24A C49U A65C] | ≤ 0.5
24 | GUUCCGUUGGUGUGAGGGUAACGGGCCUCCCUCCUAAGGAGAAGACGGCCGGUUCGAGUCCCGUAAGGAACG [C11U A14G U16G C24G U26C U47G G50C C66A] | ≤ 0.5
25 | GUUCCGUUGGUGUAAUGGUUACGUGUCUACCUCCUAAGGAGAAGACUGCGGGUUCGAGACCCGUACCGCACG [C11U A20U C24U C29A U59A G67C A69C] | ≤ 0.5
26 | GUUCCGUUGGUGUAAUGGUGACGCGUCUCCCUCCUAAGGAGAAGACUACGGGUUGGUGUCCCGUACGGAACG [C11U A20G G48A C55G A57U] | ≤ 0.5
27 | GUUCCGUUGGUGUAAUGGUAACGCGUCUCCCUCCUAAGGAGCAGACUGCGGGUUCGCGUCCCGUACGGAACG [C11U A42C A57C] | ≤ 0.5
28 | GUUCCGUUGGUGUACUCGUAAUGCGUCUCCCUCGUAAGGAGAAGACUGCGGGUUCGAGUCCCGUACGGAACG [C11U A15C G17C C22U C34G] | ≤ 0.5
29 | GUUCCGUUGGUGUAAUGGUAACGCGUCUCCCUCCUAAGGAGCAGACUGCGGGUUCGAGUCCCGUACGGAACG [C11U A42C] | 0.91
30 | GUUCCGUUGGUGUAAUGGUAACGCGUCUCCCUCCUAAGGAGGAGACUGCGGGUUCGAGUCCCGUACGGAACG [C11U A42G] | 0.917
31 | GUUCCGUUGGUGUAAUGGUUACGCGCCUCCCUCCUAAGGAGAAGACUGCGGGUUCGAGUCCCGUACGGAACG [C11U A20U U26C] | ≤ 0.5
32 | GUUCCGUUGGUGUAAUGGUAACGCGUCUCCCUCCUAGGGAGAAGACUACGGGUUCGAGUCCCGUACGGAACG [C11U A37G G48A] | 0.597
33 | GUUCCGUUGGUGUAAUGGUAACGCGUCUCCCUCCUUAGAAGAAGACUGCGGGUUCGAGUCCCGUACGGAACG [C11U A36U G39A] | ≤ 0.5
34 | GUUCCGUUGGUGUAAUGGUAGCGCGUCUCCCUCCUAUGGAAAAGACUGCGGGUUCGAGUCCCGUACGGAACG [C11U A21G A37U G41A] | ≤ 0.5
35 | GUUCCGUUGGUGUAAUGGUAACGCGUCUCCCUCCUAAGGAGGAGACUGCGGGUUCGAGUCCGGUACGGUACG [C11U A42G C62G A69U] | ≤ 0.5
36 | GUUCCGUUGGUGUAAUGGUAACGCGUCUCCCUCCUAAGGAGAAGUCUGCGGGUUCGAUUCCCGUACGGAACG [C11U A45U G58U] | 0.562
37 | GUUCCGUUGGUGUAAUGGUAACGCGUCUCCCUCCUAAGGAGAAGGCUGCGGCUUCGAGUCCCGUACGGAACG [C11U A45G G52C] | ≤ 0.5
38 | GUUCCGUUGGUGUAAUGGUAACGCGUCUCCCUCCUAAGGAGAAGGCUGCGGAUUCGAGUCCCGUACGGAACG [C11U A45G G52A] | 0.63
